Assay results: PMC3983359 (Journal of Medicinal Chemistry, 2014)
≈ marks a conversion by molar mass, not a printed value. Entries after “also recorded” stand apart in the source; their conditions may differ. Structures can show the parent of a compound that is named as a salt. Blank lines part the entries; values can stand above or below the compound they belong to. Peptide text beside a SMILES is read from it. * marks the point of attachment. βNA = c1ccc2cc(N*)ccc2c1

What was measured:
B. subtilis 168 = experiment: Membrane damage assessment; format: cell-based, Bacillus subtilis; conditions: 15 min incubation, up to 10-fold MIC, Syto9/propidium iodide
Procedure, shortened: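 B. subtilis membrane integrity assessed by fluorescence microscopy with Syto9, which stains all cells, and propidium iodide, which enters only compromised cells. […] Stained cells were counted.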

B. subtilis = experiment: MIC determination, broth dilution, B. subtilis; format: cell-based, Bacillus subtilis; conditions: for MIC: Bacillus subtilis
Procedure, shortened: (§1)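 Bacterial MIC followed NCCLS M07 broth microdilution. Test compound in DMSO (1 μL) added to 50 μL cation-adjusted Mueller Hinton II broth, then ~1 × 10^3 cfu from overnight liquid culture. Incubated at 30–37 °C for 16–20 h. MIC taken as the first well without visible growth. For imaging, 0.7% w/v resazurin (10 μL) added, then 4 h at 37 °C.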

Sfp-PPTase = target: T1, Sfp-PPTase (Bacillus subtilis, UniProt P39135); experiment: Rescue-by-dilution reversibility experiment; format: biochemical; conditions: 100-fold dilution from conditions producing 90% inhibition
T1 sequence (P39135 1-224): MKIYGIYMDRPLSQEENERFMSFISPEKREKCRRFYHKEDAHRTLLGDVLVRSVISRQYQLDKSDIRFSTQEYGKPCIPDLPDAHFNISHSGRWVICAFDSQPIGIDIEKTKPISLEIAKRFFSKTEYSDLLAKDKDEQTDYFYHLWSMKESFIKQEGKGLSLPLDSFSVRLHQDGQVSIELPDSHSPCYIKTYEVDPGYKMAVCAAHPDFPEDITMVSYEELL

B. subtilis Sfp-PPTase = target: T2, B. subtilis Sfp-PPTase (Bacillus subtilis, UniProt P39135); experiment: Sfp-PPTase qHTS assay; format: biochemical; conditions: for IC50 ± SD: triplicate; for Sfp-PPTase inhibitory activity in words: SAR discussion
T2 sequence (P39135 1-224): T1 sequence (P39135 1-224)

B. subtilis (HM489) = experiment: B. subtilis HM489 antibacterial assay; format: cell-based, Bacillus subtilis; conditions: cellular ATP content, Bac-Titer Glo
HepG2 cells = experiment: HepG2 cytotoxicity counterscreen; format: cell-based, human; conditions: cellular ATP content, CellTiter-Glo, 48 hr
human PPTase = target: T3, human PPTase (Homo sapiens, UniProt Q9NRN7); experiment: Gel-based PPTase assay with the human enzyme; format: biochemical; conditions: concentrations up to 125 μM
T3 sequence (Q9NRN7 1-309): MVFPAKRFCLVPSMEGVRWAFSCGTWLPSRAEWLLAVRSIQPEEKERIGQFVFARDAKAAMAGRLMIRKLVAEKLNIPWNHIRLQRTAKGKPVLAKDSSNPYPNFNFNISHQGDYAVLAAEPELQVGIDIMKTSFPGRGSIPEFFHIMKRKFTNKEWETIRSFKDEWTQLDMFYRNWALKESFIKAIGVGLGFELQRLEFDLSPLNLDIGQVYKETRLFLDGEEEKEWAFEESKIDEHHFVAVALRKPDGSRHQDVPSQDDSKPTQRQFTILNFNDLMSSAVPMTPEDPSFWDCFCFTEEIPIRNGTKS

[1] = Compound stability in aqueous media and buffers; format: physicochemical; conditions: pH range 2–9, PBS and HEPES
E. coli = experiment: MIC determination, broth dilution, E. coli; format: cell-based, Escherichia coli; conditions: E. coli K12 and BW25113
Procedure, shortened: as §1

Candida albicans = experiment: MIC determination, broth dilution, fungi; format: cell-based; conditions: C. albicans ATCC90028 and ATCC96901
Procedure, shortened: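 Fungal MIC followed NCCLS M27 broth microdilution against fluconazole-sensitive and fluconazole-resistant C. albicans strains. Inoculum was made by suspending 2-day-old colonies in RPMI 1640, ~1 × 10^3 cfu per well, with test compound in DMSO. Incubated at 30–37 °C for 48 h. MIC read visually as the first well without growth.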

P. aeruginosa = experiment: MIC determination, broth dilution, P. aeruginosa; format: cell-based, Pseudomonas aeruginosa; conditions: ATCC9028
Procedure, shortened: as §1

[2] = In vivo PK in male CD1 mice; design: species or system mouse
clinical strains of MRSA = experiment: MIC against clinical strains of S. aureus; format: cell-based, Staphylococcus aureus; conditions: all strains tested
CYP2D6 = CYP2D6 (Homo sapiens, UniProt P10635); experiment: CYP2D6 inhibition; format: in vitro ADME; conditions: 2D6, 3 μM, substrate dextromethorphan
CYP2D6, sequence (P10635 whole entry): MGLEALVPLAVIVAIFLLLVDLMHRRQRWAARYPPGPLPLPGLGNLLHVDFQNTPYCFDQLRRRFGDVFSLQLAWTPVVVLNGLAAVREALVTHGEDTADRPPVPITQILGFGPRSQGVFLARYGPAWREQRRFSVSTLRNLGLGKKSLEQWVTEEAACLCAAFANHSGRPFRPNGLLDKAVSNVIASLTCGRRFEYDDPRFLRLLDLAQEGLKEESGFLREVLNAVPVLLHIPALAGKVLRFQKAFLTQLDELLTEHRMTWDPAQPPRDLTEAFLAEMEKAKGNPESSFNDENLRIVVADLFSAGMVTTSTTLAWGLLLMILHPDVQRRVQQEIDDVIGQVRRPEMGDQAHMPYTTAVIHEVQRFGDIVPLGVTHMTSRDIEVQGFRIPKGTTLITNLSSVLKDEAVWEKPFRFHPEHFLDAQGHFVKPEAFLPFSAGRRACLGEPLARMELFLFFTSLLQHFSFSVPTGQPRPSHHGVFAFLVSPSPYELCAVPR

E. coli BW25113 = experiment: Checkerboard synergy experiment with PAβN; format: cell-based, Escherichia coli; conditions: top concentrations tested
Procedure, shortened: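 Checkerboard broth dilution in E. coli BW25113 combining test compound with PAβN over concentration grids. Resazurin added (10 μL, 0.7% w/v) and incubated a further 4 h at 37 °C; purple wells scored as no metabolically active bacteria. At each test-compound concentration, the lowest PAβN concentration halting growth was recorded. FIC index was estimated as combined potency relative to the single components.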

[3] = test system: S. aureus and B. subtilis; experiment: Minimum bactericidal concentration determination; format: cell-based
[4] = PAMPA passive permeability; format: in vitro ADME
[5] = Mouse liver microsome stability; format: in vitro ADME
[6] = test system: S. aureus BK2395 (PFGE USA500); experiment: Mouse model of S. aureus septicemia; format: in vivo; conditions: 55 30 mpk, vancomycin 50 mpk; 4, 24, 48 hours post infection
E. coli JW0451 (ΔacrB) = experiment: Broth dilution with efflux-defective E. coli mutant; format: cell-based, Escherichia coli
Procedure, shortened: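 Broth microdilution: test compound in DMSO (1 μL) added to 50 μL cation-adjusted Mueller Hinton II broth, then ~1 × 10^3 cfu inoculum from overnight culture. Incubated at 30–37 °C for 16–20 h. MIC scored visually as the first well without growth. Efflux-defective ΔacrB strain JW0451 tested alongside wild-type BW25113.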

Compound: CCCCCCCCCCCCCCCC[N+](C)(C)C [CTAB, cetyltrimethylammonium bromide]
bacterial cell membrane integrity (B. subtilis 168): rapid compromise of bacterial cell integrity
MIC (B. subtilis): ~2 µg/mL

Compound: O=C(N[C@H](CO)[C@H](O)c1ccc([N+](=O)[O-])cc1)C(Cl)Cl [Chloramphenicol]
bacterial cell membrane integrity (B. subtilis 168): continued cellular viability
MIC (B. subtilis): ~2 µg/mL (≈ 6.19 µM)

Compound: Cc1ccnc(NC(=S)N2CCN(c3ccccc3C(F)(F)F)CC2)c1 [Compound 22, N-(4-Methylpyridin-2-yl)-4-(2-(trifluoromethyl)phenyl)piperazine-1-carbothioamide Trifluoroacetate]
cytotoxicity (HepG2), IC50 (HepG2 cells): inactive

Compound: Cc1cc(C)nc(NC(=S)N2CCN(c3ccc(Cl)cc3C(F)(F)F)CC2)c1 [Compound 41, 4-(4-Chloro-2-(trifluoromethyl)phenyl)-N-(4,6-dimethylpyridin-2-yl)piperazine-1-carbothioamide Trifluoroacetate]
cytotoxicity (HepG2), IC50 (HepG2 cells): inactive

Compound: COc1ccnc(NC(=S)N2CCN(c3ncc(C(F)(F)F)cc3Cl)CC2)c1 [Compound 55, 4-(3-Chloro-5-(trifluoromethyl)pyridin-2-yl)-N-(4-methoxypyridin-2-yl)piperazine-1-carbothioamide Trifluoroacetate]
inhibition of the human PPTase (human PPTase): no inhibition; also recorded: null activity
degradation in aqueous media, buffers and mouse plasma [1]: no signs of degradation
growth inhibition of E. coli (E. coli): No growth inhibition
growth inhibition of fungal organisms (Candida albicans): No growth inhibition
bacterial cell membrane integrity (B. subtilis 168): continued cellular viability
growth inhibition of P. aeruginosa (P. aeruginosa): No growth inhibition
adverse clinical observations ([2]; iv 3 and ip 30 mg/kg, 24 h period): did not result in any adverse clinical observations
time for which exposure exceeds the in vitro antibacterial MIC value ([2]; total drug concentration): over 8 h
spread of potencies over the panel of clinical isolates (clinical strains of MRSA): ≤ 3 fold
CYP inh (3 μM) (%) (CYP2D6): 25 (2D6) %
antibacterial activity of the single compound against BW25113 (E. coli BW25113): neither compound alone was found to possess antibacterial activity
cytotoxicity (HepG2), IC50 (HepG2 cells): inactive
concentration inhibiting the growth of B. subtilis (B. subtilis; broth dilution, resazurin): 1.7 µg/mL
type of antibacterial activity [3]: bactericidal activity
PAMPA [4]: 1122 × 10^–6 cm/s
microsomal stability without NADPH ([5]; absence of NADPH cofactor, 1 h): completely stable
half-life ([5]; mouse, liver microsomes, microsomal stability (T1/2, min), mouse liver microsomes, with NADPH): 49.5 min
survival in mouse sepsis model [6]: did not increase survival
lowest concentration to which the ΔacrB strain is susceptible (E. coli JW0451 (ΔacrB); E. coli JW0451, lesion in acrB locus): 12.5 µg/mL
lowest concentration inhibiting bacterial growth (Figure 4B) (E. coli JW0451 (ΔacrB); legend: disruption of tolC): 12 µM

Compound: Cc1ccnc(NC(=S)N2CCC(Nc3cccc(C(F)(F)F)c3)CC2)c1 [Compound 63, N-(4-Methylpyridin-2-yl)-4-((3-(trifluoromethyl)phenyl)amino)piperidine-1-carbothioamide Trifluoroacetate]
cytotoxicity (HepG2), IC50 (HepG2 cells): inactive

Compound: Nc1ncnc2c1ncn2[C@@H]1O[C@H](COP(=O)(O)O)[C@@H](OP(=O)(O)O)[C@H]1O [PAP, 3′-phosphoadenosine 5′-monophosphate, reference compound]
inhibition of the human PPTase (human PPTase): observed inhibition
reversibility of inhibition of Sfp (Sfp-PPTase): reversible

Compound: NC(N)=NCCC[C@H](NC(=O)[C@@H](N)Cc1ccccc1)C(=O)Nc1ccc2ccccc2c1 [PAβN, phenylarginine-β-naphthamide, reference compound] (H-Phe-Arg-βNA)
antibacterial activity of the single compound against BW25113 (E. coli BW25113): neither compound alone was found to possess antibacterial activity

Compound: C/N=c1\nc(-c2ccccc2)n(-c2ccccc2)s1 [SCH-202676, reference compound]
inhibition of the human PPTase (human PPTase): observed inhibition
reversibility of inhibition of Sfp (Sfp-PPTase): irreversible inhibitor

Compound: CN[C@H](CC(C)C)C(=O)N[C@H]1C(=O)N[C@@H](CC(N)=O)C(=O)N[C@H]2C(=O)N[C@H]3C(=O)N[C@H](C(=O)N[C@H](C(=O)O)c4cc(O)cc(O)c4-c4cc3ccc4O)[C@H](O)c3ccc(c(Cl)c3)Oc3cc2cc(c3O[C@@H]2O[C@H](CO)[C@@H](O)[C@H](O)[C@H]2O[C@H]2C[C@](C)(N)[C@H](O)[C@H](C)O2)Oc2ccc(cc2Cl)[C@H]1O [vancomycin, reference compound]
survival in mouse sepsis model [6]: completely protected animals from morbidity

The next lines start with results.

reversibility of inhibition of Sfp (Sfp-PPTase): completely reversible inhibition
Compound: Cc1ccnc(NC(=S)N2CCN(c3cccc(C(F)(F)F)c3)CC2)c1 [Compound 1, N-(4-Methylpyridin-2-yl)-4-(3-(trifluoromethyl)phenyl)piperazine-1-carbothioamide Trifluoroacetate]

IC50 ± SD (B. subtilis Sfp-PPTase; Table 1, HTS assay): inactive
Compound: FC(F)(F)c1cccc(N2CCN(C(=S)Nc3cc(C(F)(F)F)ccn3)CC2)c1 [Compound 4]

IC50 ± SD (B. subtilis Sfp-PPTase; Table 1, HTS assay): inactive
Compound: Cc1cccc(NC(=S)N2CCN(c3cccc(C(F)(F)F)c3)CC2)c1 [Compound 5]

IC50 ± SD (B. subtilis Sfp-PPTase; Table 1, HTS assay): inactive
Compound: FC(F)(F)c1cccc(N2CCN(C(=S)Nc3ccncc3)CC2)c1 [Compound 6]

IC50 ± SD (B. subtilis Sfp-PPTase; Table 1, HTS assay): inactive
Sfp-PPTase IC50 (B. subtilis Sfp-PPTase; Table 4, HTS assay): inactive
Compound: Cc1ccnc(NC(=O)N2CCN(c3cccc(C(F)(F)F)c3)CC2)c1 [Compound 12, N-(4-Methylpyridin-2-yl)-4-(3-(trifluoromethyl)phenyl)piperazine-1-carboxamide Trifluoroacetate]
B. subtilis (HM489) IC50 (B. subtilis (HM489)): inactive

IC50 ± SD (B. subtilis Sfp-PPTase; Table 1, HTS assay): inactive
Compound: Cc1ccnc(NC(=N)N2CCN(c3cccc(C(F)(F)F)c3)CC2)c1 [Compound 13]

Sfp-PPTase inhibitory activity in words (B. subtilis Sfp-PPTase): complete loss of activity
IC50 ± SD (B. subtilis Sfp-PPTase; Table 1, HTS assay): inactive
Compound: Cc1cc(C)nc(N/C(=N/C#N)N2CCN(c3cccc(C(F)(F)F)c3)CC2)c1 [Compound 14]

Sfp-PPTase inhibitory activity in words (B. subtilis Sfp-PPTase): complete loss of activity
IC50 ± SD (B. subtilis Sfp-PPTase; Table 1, HTS assay): inactive
Compound: Cc1cc(C)nc(NC(=C(C#N)C#N)N2CCN(c3cccc(C(F)(F)F)c3)CC2)c1 [Compound 15]

IC50 ± SD (B. subtilis Sfp-PPTase; Table 1, HTS assay): inactive
Compound: Cc1cc(C)nc(Nc2nnc(N3CCN(c4cccc(C(F)(F)F)c4)CC3)s2)c1 [Compound 16]

IC50 ± SD (B. subtilis Sfp-PPTase; Table 1, HTS assay): inactive
Compound: Cc1ccnc(N(C)C(=S)N2CCN(c3cccc(C(F)(F)F)c3)CC2)c1 [Compound 19]

IC50 ± SD (B. subtilis Sfp-PPTase; Table 1, HTS assay): inactive
Compound: Cc1ccnc(NC(=S)NC2CCN(c3cccc(C(F)(F)F)c3)CC2)c1 [Compound 20]

Sfp-PPTase inhibitory activity in words (B. subtilis Sfp-PPTase): lost all activity
IC50 ± SD (B. subtilis Sfp-PPTase; Table 3, HTS assay): inactive
Compound: Cc1ccnc(NC(=S)NCCN(C)c2cccc(C(F)(F)F)c2)c1 [Compound 57]

Sfp-PPTase inhibitory activity in words (B. subtilis Sfp-PPTase): lost all activity
IC50 ± SD (B. subtilis Sfp-PPTase; Table 3, HTS assay): inactive
Compound: Cc1ccnc(NC(=S)NCCNc2cccc(C(F)(F)F)c2)c1 [Compound 58]

Sfp-PPTase inhibitory activity in words (B. subtilis Sfp-PPTase): all activity is lost
IC50 ± SD (B. subtilis Sfp-PPTase; Table 3, HTS assay): inactive
Compound: Cc1ccnc(NC(=S)NC2CN(c3cccc(C(F)(F)F)c3)C2)c1 [Compound 59]
